From ChEMBL document CHEMBL1147196, “Chemotherapy of leishmaniasis. Part V: Synthesis and in vitro bioevaluation of novel pyridinone derivatives” (Eur J Med Chem, 2007)
Converted amounts (≈) assume the structure as drawn. The source made the active and inactive calls. No cut-off for these calls is given here.

How the values were obtained:
Leishmania donovani [1] = experiment: Antiamastigote activity against Leishmania donovani MHOM IN/Dd8 in mouse J-774A.1 cells by luciferase reporter gene assay after 72 hrs; format: functional, organism-based, J774.A1; conditions: for IC50: Leishmania donovani, MHOM IN/Dd8, J774.A1, 72 h
In short: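 J-774A.1 mouse macrophages seeded 5 × 10^4 cells/well in RPMI-1640 + 10% FCS, 37 °C, CO2; after 24 h infected with stationary-phase luciferase-expressing promastigotes (2.5 × 10^5/well). Test material added in fresh complete medium (2.5–50 mg/ml range as printed), 72 h, 37 °C. Medium removed, PBS plus Steady-Glo, luminescence read. Inhibition vs untreated control RLU; IC50 by probit analysis.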

Leishmania donovani [2] = experiment: Antipromastigote activity against Leishmania donovani MHOM IN/Dd8 assessed as luciferase activity after 72 hrs; format: functional, organism-based; conditions: for IC50 / IC90: MHOM IN/Dd8, 72 h
In short: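 Firefly-luciferase-transfected promastigotes kept in medium 199 + 10% FCS, penicillin/streptomycin, G418 selection. Late-log cells seeded 5 × 10^5/well, 72 h with serial dilutions (2.5–50 mg/ml as printed) in DMSO; DMSO dilution controls. Aliquot mixed 1:1 with Steady-Glo, luminescence (RLU). % inhibition = (N−n)/N × 100 vs untreated control; IC50 by probit analysis.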

With `CCCCCCCCCCCCCCCCOP(=O)([O-])OCC[N+](C)(C)C` [MILTEFOSINE] the IC90 (Leishmania donovani [1]) was 107.51 µg/mL (≈ 264 µM) and the IC50 (Leishmania donovani [1]) was 33.9 µg/mL (≈ 83.2 µM).

`Cc1occc(=O)c1OCCCCCOc1c(C)n(Cc2ccccc2)ccc1=O` showed an IC50 (Leishmania donovani [2]) of 13.5 µg/mL (≈ 33.1 µM) and an IC90 (Leishmania donovani [2]) of 47.9 µg/mL (≈ 117 µM).

Compound `Cc1cccc(-n2ccc(=O)c(OCCCCCOc3c(C)n(-c4cccc(C)c4C)ccc3=O)c2C)c1C` has an IC50 (Leishmania donovani [2]) of 7.37 µg/mL (≈ 14 µM), an IC90 (Leishmania donovani [2]) of 19.1 µg/mL (≈ 36.2 µM) and an IC90 (Leishmania donovani [1]) of 42.3 µg/mL (≈ 80.3 µM). It also gave an IC50 (Leishmania donovani [1]) of 8.57 µg/mL (≈ 16.3 µM).

Compound `Cc1cccc(C)c1-n1ccc(=O)c(OCCCCCOc2c(C)n(-c3c(C)cccc3C)ccc2=O)c1C` has an IC50 (Leishmania donovani [2]) of 6.91 µg/mL (≈ 13.1 µM), an IC90 (Leishmania donovani [2]) of 12.5 µg/mL (≈ 23.7 µM) and an IC90 (Leishmania donovani [1]) of 48.43 µg/mL (≈ 92 µM). For the same compound, the IC50 (Leishmania donovani [1]) was 9.64 µg/mL (≈ 18.3 µM).

`Cc1occc(=O)c1OCCCCCOc1c(C)n(C2CCCCC2)ccc1=O` was tested, and the IC50 (Leishmania donovani [2]) was 4.59 µg/mL (≈ 11.4 µM), the IC90 (Leishmania donovani [2]) was 10.7 µg/mL (≈ 26.6 µM) and the IC90 (Leishmania donovani [1]) was 102.89 µg/mL (≈ 256 µM). The IC50 (Leishmania donovani [1]) was 24 µg/mL (≈ 59.8 µM).

`Cc1c(OCCCCCOc2c(C)n(Cc3ccccc3)ccc2=O)c(=O)ccn1Cc1ccccc1` gave an IC50 (Leishmania donovani [2]) of 9.98 µg/mL (≈ 20 µM), an IC90 (Leishmania donovani [2]) of 29.3 µg/mL (≈ 58.7 µM) and an IC90 (Leishmania donovani [1]) of 99.48 µg/mL (≈ 200 µM). For the same compound, the IC50 (Leishmania donovani [1]) was 13.2 µg/mL (≈ 26.4 µM).

For `Cc1cccc(C)c1-n1ccc(=O)c(OCCCCCOc2c(C)occc2=O)c1C`, the IC50 (Leishmania donovani [2]) was 17.9 µg/mL (≈ 42.2 µM) and the IC90 (Leishmania donovani [2]) was 57.9 µg/mL (≈ 137 µM).

In the case of `Cc1c(OCCCCCOc2c(C)n(C3CCCCC3)ccc2=O)c(=O)ccn1C1CCCCC1`, the IC50 (Leishmania donovani [2]) is reported as 4.57 µg/mL (≈ 9.47 µM), the IC90 (Leishmania donovani [2]) is reported as 18.6 µg/mL (≈ 38.6 µM) and the IC90 (Leishmania donovani [1]) is reported as 62.23 µg/mL (≈ 129 µM). For the same compound, the IC50 (Leishmania donovani [1]) was 22.8 µg/mL (≈ 47.2 µM).

`Cc1occc(=O)c1OCCCCCOc1c(C)n(-c2ccc(F)cc2)ccc1=O` was tested, and the IC50 (Leishmania donovani [2]) was 43.6 µg/mL (≈ 105 µM) and the IC90 (Leishmania donovani [2]) was 856 µg/mL (≈ 2070 µM).

Work on `Cc1occc(=O)c1OCCCCCOc1c(C)occc1=O` yielded an IC50 (Leishmania donovani [2]) of 18.7 µg/mL (≈ 58.3 µM), an IC90 (Leishmania donovani [2]) of 122 µg/mL (≈ 382 µM) and an IC90 (Leishmania donovani [1]) of 112.99 µg/mL (≈ 353 µM). The IC50 (Leishmania donovani [1]) was 12.9 µg/mL (≈ 40.2 µM).

`Cc1occc(=O)c1OCCCCCOc1c(C)n(-c2ccc([N+](=O)[O-])cc2)ccc1=O` was tested, and the IC50 (Leishmania donovani [2]) was 5.75 µg/mL (≈ 13.1 µM), the IC90 (Leishmania donovani [2]) was 20.2 µg/mL (≈ 45.9 µM) and the IC90 (Leishmania donovani [1]) was 28.58 µg/mL (≈ 64.9 µM). For the same compound, the IC50 (Leishmania donovani [1]) was 6.15 µg/mL (≈ 14 µM).

For `Cc1occc(=O)c1OCCCCCOc1c(C)n(-c2ccc(Cl)cc2)ccc1=O`, the IC50 (Leishmania donovani [2]) was 15.7 µg/mL (≈ 36.5 µM) and the IC90 (Leishmania donovani [2]) was 38.7 µg/mL (≈ 90.1 µM).

With `Cc1c(OCCCCCOc2c(C)n(-c3ccccc3)ccc2=O)c(=O)ccn1-c1ccccc1` the IC50 (Leishmania donovani [2]) was 22.7 µg/mL (≈ 48.2 µM) and the IC90 (Leishmania donovani [2]) was 49.8 µg/mL (≈ 106 µM).

In the case of `COc1ccccc1-n1ccc(=O)c(OCCCCCOc2c(C)occc2=O)c1C`, the IC50 (Leishmania donovani [2]) is reported as 4.04 µg/mL (≈ 9.5 µM), the IC90 (Leishmania donovani [2]) is reported as 13.3 µg/mL (≈ 31.3 µM) and the IC90 (Leishmania donovani [1]) is reported as 38.08 µg/mL (≈ 89.5 µM). For the same compound, the IC50 (Leishmania donovani [1]) was 5.32 µg/mL (≈ 12.5 µM).

For `Cc1c(OCCCCCOc2c(C)n(-c3ccc(F)cc3)ccc2=O)c(=O)ccn1-c1ccc(F)cc1`, the Activity (Leishmania donovani [2]) was “inactive”.

`N=C(N)c1ccc(OCCCCCOc2ccc(C(=N)N)cc2)cc1` [PENTAMIDINE] showed an IC50 (Leishmania donovani [2]) of 0.58 µg/mL (≈ 1.7 µM) and an IC90 (Leishmania donovani [2]) of 0.88 µg/mL (≈ 2.58 µM).

`COc1ccc(-n2ccc(=O)c(OCCCCCOc3c(C)n(-c4ccc(OC)cc4)ccc3=O)c2C)cc1` gave an IC50 (Leishmania donovani [2]) of 12.6 µg/mL (≈ 23.7 µM) and an IC90 (Leishmania donovani [2]) of 43.8 µg/mL (≈ 82.5 µM).

`C[C@@H]1[C@H](O)[C@@H](C)/C=C/C=C/C=C/C=C/C=C/C=C/C=C/[C@H](O[C@@H]2O[C@H](C)[C@@H](O)[C@H](N)[C@@H]2O)C[C@@H]2O[C@](O)(C[C@@H](O)C[C@@H](O)[C@H](O)CC[C@@H](O)C[C@@H](O)CC(=O)O[C@H]1C)C[C@H](O)[C@H]2C(=O)O` [AMPHOTERICIN B] showed an IC90 (Leishmania donovani [1]) of 0.1571 µg/mL (≈ 0.17 µM) and an IC50 (Leishmania donovani [1]) of 0.00646 µg/mL (≈ 0.00699 µM).
